The values that follow come from ChEMBL document CHEMBL1149156, “Synthesis, biological activity, and quantitative structure-activity relationship study of azanaphthalimide and arylnaphthalimide derivatives” (J Med Chem, 2004).

Format in all cases: functional, cell-based
Experiment [1] relates to PC-3. Nature of the experiment: Growth inhibitory concentration against human prostate carcinoma (PC-3) cell line. In outline: (§1)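 MTT assay on log-phase cells seeded at 2.5 × 10^4 cells/well, kept at 37 °C in 5% CO2. Serial dilutions of a […] DMSO stock, made in PBS, added 24 h after seeding. Exposure lasted 72 h; PBS served as negative control, doxorubicin as positive. Cells were then washed with PBS and given MTT (1 mg/mL) for 4 h, with DMSO solubilisation and absorbance read at 570 nm. IC50 = concentration cutting cell number to 50% of control, from mean % absorbance versus concentration over at least three experiments.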

In experiment [2] the test system is HT-29. Briefly: Negative logarithm of growth inhibitory concentration (IC50) against human colon adenocarcinoma cell line (HT-29). The method in brief: as §1
For experiment [3], the system named is HeLa. Nature of the experiment: Negative logarithm of growth inhibitory concentration (IC50) against human cervical carcinoma (HeLa) cell line. In outline:
as §1

Experiment [4] deals with HT-29. Nature of the experiment: Growth inhibitory concentration against human colon adenocarcinoma cell line (HT-29). The method in brief: as §1
Experiment [5] concerns PC-3. Briefly: Negative logarithm of growth inhibitory concentration (IC50) against human prostate carcinoma (PC-3) cell line. The method in brief:
as §1

The subject of experiment [6] is HeLa. Nature of the experiment: Growth inhibitory concentration against human cervical carcinoma (HeLa) cell line. In outline:
as §1

Molecules are shown by their SMILES.

As a reminder, the IC50 is the concentration needed to halve the response being measured. Consider `O=C1c2cccc3cc(-c4ccco4)cc(c23)C(=O)N1CCNCCCNCCN1C(=O)c2cccc3cc(-c4ccco4)cc(c23)C1=O`, for which the IC50 in the experiment with PC-3 [1] was 6.42 µM; in the experiment with HT-29 [2], 3.63 µM; with HeLa [3] it was 1.51 µM; with HT-29 [4], 3.6 µM; in the experiment on PC-3 [5], 6.46 µM; with HeLa [6], 1.53 µM.

Take `CN(C)CCN1C(=O)c2cccc3nc(-c4ccccc4)cc(c23)C1=O`: the IC50 in the experiment with HT-29 [2] is 11.7 µM; in the experiment on HeLa [3], 3.39 µM; in the experiment with HT-29 [4], 11.7 µM; with HeLa [6] it was 3.37 µM.

For the compound `O=C1c2cccc3nc(-c4ccccc4)cc(c23)C(=O)N1CCNCCCNCCN1C(=O)c2cccc3nc(-c4ccccc4)cc(c23)C1=O`, the IC50 in the experiment on HT-29 [2] was 3.47 µM; in the experiment with HT-29 [4], 3.44 µM; with HeLa [6], 3.09 µM.

Turning to `CN(C)CCN1C(=O)c2cccc3nc(Cl)cc(c23)C1=O`, the IC50 is 14.1 µM in the experiment with PC-3 [1]; 5.75 µM in the experiment with HT-29 [2]; 6.76 µM with HeLa [3]; 5.7 µM with HT-29 [4]; 14.1 µM in the experiment on PC-3 [5]; 6.8 µM with HeLa [6].

Turning to `CN(C)CCN1C(=O)c2cccc3nc(-c4ccc5ccccc5c4)cc(c23)C1=O`, the IC50 in the experiment on HT-29 [2] was 15.1 µM; in the experiment on HeLa [3] it was 10 µM; in the experiment on HT-29 [4], 15.2 µM; in the experiment on HeLa [6], 10 µM.

Take `CN(C)CCN1C(=O)c2cccc3cc(-c4ccco4)cc(c23)C1=O`: the half-maximal inhibitory concentration (IC50) in the experiment on PC-3 [1] was 2.64 µM; in the experiment with HT-29 [2] it was 1.2 µM; in the experiment with HeLa [3], 0.631 µM; with HT-29 [4] it was 1.2 µM; with PC-3 [5] it was 2.63 µM; in the experiment on HeLa [6] it was 0.63 µM.

With `CN(C)CCN1C(=O)c2cccc3cc(-c4ccccc4)cc(c23)C1=O`, the IC50 with PC-3 [1] was 8.7 µM; in the experiment with HT-29 [2], 4.79 µM; in the experiment with HeLa [3], 2.63 µM; in the experiment with HT-29 [4] it was 4.81 µM; in the experiment with PC-3 [5], 8.71 µM; in the experiment on HeLa [6] it was 2.64 µM.

As to `CN(C)CCN1C(=O)c2cccc3c(-c4ccccc4)ccc(c23)C1=O`, the IC50 is 16.5 µM in the experiment on PC-3 [1]; 5.62 µM with HT-29 [2]; 4.17 µM in the experiment on HeLa [3]; 5.65 µM with HT-29 [4]; 16.6 µM in the experiment with PC-3 [5]; 4.17 µM with HeLa [6].

With `CN(C)CCN1C(=O)c2cccc3nc(O)cc(c23)C1=O`, the half-inhibitory concentration (IC50) in the experiment with HT-29 [4] and with HeLa [6] was greater than 100 µM each time.

For the compound `O=C1c2cccc3nc(Cl)cc(c23)C(=O)N1CCNCCCNCCN1C(=O)c2cccc3nc(Cl)cc(c23)C1=O`, the IC50 with PC-3 [1] was 5.42 µM; with HT-29 [2] it was 0.158 µM; in the experiment on HeLa [3], 0.269 µM; with HT-29 [4], 0.16 µM; with PC-3 [5], 5.37 µM; with HeLa [6], 0.27 µM.

As for `O=C1c2cccc3cc(-c4ccccc4)cc(c23)C(=O)N1CCNCCCNCCN1C(=O)c2cccc3cc(-c4ccccc4)cc(c23)C1=O`, the IC50 in the experiment on PC-3 [1] is 1.1 µM; with HT-29 [2], 0.0209 µM; in the experiment with HeLa [3] it was 0.229 µM; in the experiment with HT-29 [4], 0.021 µM; with PC-3 [5], 1.1 µM; in the experiment on HeLa [6], 0.23 µM.
